SR-BI uptake up: activators of SR-BI mediated DiI-HDL uptake, primary screen, ldlA[mSR-BI] CHO cells, DiI fluorescence. AID 504775, 2011. activation, % at 12.5 µM. 3 h; 100 = double the neutral-control signal. actives 0.096% (n = 320,000);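 active = mean replicate activation of at least 60% and every replicate at or above 60%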;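 also: 0% = median plate neutral-control signal and 100% = twice that signal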
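material = CHO ldlA[mSR-BI] cells | medium = Ham's F12 with 0.5% BSA, HEPES 25 mM, pH 7.4 | reagent = fluorescent DiI-HDL, 10 µg/mL final | compound dosing = single-point compound dose | incubation = 3 h, 37 °C | measured by = bottom-read fluorescence, 550/595 nm | measure = HDL uptake via cellular fluorescence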
SR-BI HDL uptake: inhibitors of SR-BI mediated HDL lipid uptake, primary screen, ldlA[mSR-BI] cells, fluorescence, single point | Scavenger receptor class B member 1 (Mus musculus), Q61009 | inhibition, % at 12.5 µM | ldlA[mSR-BI] CHO cells, DiI-HDL uptake fluorescence, 3 h | AID 488896, 2010 | actives 0.96% (n = 320,000);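 active = mean replicate inhibition of at least 70% and a set share of replicates each scoring 70 or more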;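 also: 0% = median of neutral control wells and 100% = median of positive control wells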
Target sequence (Q61009 whole entry, looked up): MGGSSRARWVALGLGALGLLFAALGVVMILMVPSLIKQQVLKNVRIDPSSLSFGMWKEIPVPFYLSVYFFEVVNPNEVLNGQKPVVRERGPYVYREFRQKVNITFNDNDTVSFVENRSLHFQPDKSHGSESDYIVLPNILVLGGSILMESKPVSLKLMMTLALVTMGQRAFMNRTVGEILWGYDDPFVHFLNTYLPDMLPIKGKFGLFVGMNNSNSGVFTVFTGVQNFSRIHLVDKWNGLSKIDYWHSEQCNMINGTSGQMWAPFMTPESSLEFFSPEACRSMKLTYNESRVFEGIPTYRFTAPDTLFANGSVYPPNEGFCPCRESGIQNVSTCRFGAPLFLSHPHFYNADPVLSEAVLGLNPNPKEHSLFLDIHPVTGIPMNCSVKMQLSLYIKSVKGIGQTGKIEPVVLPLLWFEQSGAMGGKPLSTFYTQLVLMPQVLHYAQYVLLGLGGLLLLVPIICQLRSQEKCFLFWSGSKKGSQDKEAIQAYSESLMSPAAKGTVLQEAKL
CAL PDZ FP-1: untagged CAL PDZ binding inhibitors, primary screen, biochemical, fluorescence polarization, HTS; purified CAL PDZ, TMR-peptide fluorescence polarization, 1 h; inhibition, % at 24.9 µM; actives 0.92% (n = 300,000);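 active = mean inhibition of at least 30% with at least half of replicates also reaching 30%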;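 also: 0% = DMSO neutral control and 100% = excess unlabeled competitor peptide PRC23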
ARNT-TACC3 inh: disruptors of ARNT/TACC3 protein interaction, primary screen, biochemical, AlphaScreen, single concentration | Transforming acidic coiled-coil-containing protein 3 (Homo sapiens), Q9Y6A5 | AlphaScreen His-ARNT PAS-B/GST-TACC3 binding, luminescence; TACC3 fragment carries E629A point mutation | inhibition, % at 9.99 µM | actives 0.66% (n = 390,000);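 active = mean inhibition of replicates at least 50% and at least half of replicates each reaching 50%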;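 also: 0% = complete ARNT plus TACC3 wells and 100% = ARNT alone without TACC3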
miR122 inh: miR-122 Renilla sensor signal increase in Huh7, primary screen, miR-122 inhibitor project, cell-based, single point, plate reader | Huh7 miR-122 Renilla luciferase sensor, 48 h; neutral wells = 0, positive control = 100 | activation (reporter increase), % at 12.5 µM | actives 0.3% (n = 340,000);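 active = mean replicate activation score at least 90 and every replicate individually at or above 90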;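 also: higher luciferase means less miR-122 activity so hits act as miR-122 inhibitors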
CAL PDZ FP-2: CAL PDZ peptide-binding inhibitors, primary screen, biochemical, fluorescence polarization, Cer-tagged CAL PDZ, HTS; Golgi-associated PDZ and coiled-coil motif-containing protein (Homo sapiens), Q9HD26; purified CAL PDZ, TMR-peptide fluorescence polarization, 1 h; inhibition, % at 20 µM; actives 0.02% (n = 330,000);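 active = highest replicate inhibition of at least 40%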;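 also: plate controls were DMSO neutral control wells for no effect and unlabeled competitor peptide control wells for full effect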
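Read-out basis: mP drop reported as inhibition | Assay system: Tagged CAL PDZ protein CerCALP, purified | Benchmarks: Unlabelled peptide for full inhibition, DMSO wells as neutral | Schedule: 1 h incubation at room temperature before polarization reading | Buffer or medium: Sodium phosphate/NaCl buffer pH 7.4 with TCEP, IgG, Thesit | Doses: Single point, 20 µM | Measured by: Fluorescence polarization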
* = called active by the depositor; [ ] = another dose, or the depositor's remark. Most compounds without a hit are left out; they make up all but 2.1% or so of the library.

C[C@H]1CCCCO[C@H](CN(C)S(=O)(=O)c2cn(C)cn2)[C@@H](C)CN([C@@H](C)CO)C(=O)c2cc(NS(=O)(=O)c3ccc(Cl)cc3)ccc2O1 was read as ARNT-TACC3 inh -3 and miR122 inh 0[16.7 µM].
COc1ccc(NS(=O)(=O)c2cc(NC(=O)c3ccc(=O)[nH]n3)ccc2C)cc1 was read as SR-BI uptake up 18, SR-BI HDL uptake -18, CAL PDZ FP-1 -9, ARNT-TACC3 inh -1, miR122 inh 166* and CAL PDZ FP-2 -1.
Screening C[C@@H]1CCCCO[C@@H](CN(C)S(=O)(=O)c2cn(C)cn2)[C@@H](C)CN([C@@H](C)CO)C(=O)c2cc(NS(=O)(=O)c3cccs3)ccc2O1 returned ARNT-TACC3 inh -11 and miR122 inh 7[16.7 µM].
`N#Cc1ccc(NC(=O)Nc2ccc(Oc3ccc(NC(=O)Nc4ccc(C#N)cc4)cc3)cc2)cc1` gave SR-BI uptake up -87, SR-BI HDL uptake 87*, CAL PDZ FP-1 9, ARNT-TACC3 inh -3, miR122 inh -30 and CAL PDZ FP-2 -1.
For CN1C(=O)c2cc(NC(=O)Cc3ccccc3)ccc2OC[C@@H]2O[C@@H](CC(=O)NC3CCC3)CC[C@@H]21 the results were ARNT-TACC3 inh 6 and miR122 inh 55[16.7 µM].
Screening Nc1ccc(C(=O)O)c(O)c1 returned SR-BI uptake up 1, SR-BI HDL uptake -1, CAL PDZ FP-1 1, ARNT-TACC3 inh -3, miR122 inh 1 and CAL PDZ FP-2 -1.
C[C@@H]1CCCCO[C@H](CN(C)C(=O)CCCN(C)C)[C@@H](C)CN([C@@H](C)CO)C(=O)c2cc(NC(=O)c3ccccc3)ccc2O1 was read as miR122 inh -4[16.7 µM].
`COc1ccc(C2(C)NC(=O)N(CC(=O)Nc3ccc(-c4nc5ccc(C)cc5s4)cc3)C2=O)cc1` (stereo not drawn) gave SR-BI uptake up -66, SR-BI HDL uptake 66, CAL PDZ FP-1 9, miR122 inh 1 and CAL PDZ FP-2 -2.
For COc1ccc(Nc2c3c(nc4ccccc24)CCC3)c(OC)c1 the results were SR-BI uptake up -13, SR-BI HDL uptake 13, CAL PDZ FP-1 -5, ARNT-TACC3 inh 9, miR122 inh -16 and CAL PDZ FP-2 -2.
OCc1ccnc2c(O)cccc12 was read as SR-BI uptake up 7, SR-BI HDL uptake -7, CAL PDZ FP-1 -2, ARNT-TACC3 inh 66*, miR122 inh -8 and CAL PDZ FP-2 -1.
For O=C(COc1ccc(F)cc1)N/N=C/c1cccc2cccnc12 the results were SR-BI uptake up -12, SR-BI HDL uptake 12, ARNT-TACC3 inh 95*, miR122 inh 1 and CAL PDZ FP-2 -1.
CSCCC1NC(=O)C(C(C)=NNC(N)=O)=C1O (stereo not drawn) was read as SR-BI uptake up 4, SR-BI HDL uptake -4, CAL PDZ FP-1 0, ARNT-TACC3 inh 74* and CAL PDZ FP-2 0.
For CCCCc1c(O)nc(SCC(=O)N2CCCCC2)n(-c2ccccc2C)c1=O the results were SR-BI uptake up 31, SR-BI HDL uptake -31, CAL PDZ FP-1 54*, ARNT-TACC3 inh -6, miR122 inh -5 and CAL PDZ FP-2 -1.
`COc1cccc(CN(C)C(=O)CN2C(=O)NC(c3ccccc3)(c3ccccc3)C2=O)c1` gave SR-BI uptake up 7, SR-BI HDL uptake -7, CAL PDZ FP-1 79*, ARNT-TACC3 inh -3, miR122 inh -3 and CAL PDZ FP-2 0.
COc1ccc(NC(=O)Nc2ccc3c(c2)C(=O)N([C@H](C)CO)C[C@H](C)[C@@H](CN(C)C(=O)CCC(F)(F)F)OCCCC[C@@H](C)O3)cc1 was read as ARNT-TACC3 inh 3 and miR122 inh 2[16.7 µM].

Compound activity from PubChem BioAssay.
